From ChEMBL document CHEMBL4828721, “Substituted dienes prepared from betulinic acid - Synthesis, cytotoxicity, mechanism of action, and pharmacological parameters” (Eur J Med Chem, 2021) come the findings set out here.

pIC50: −log10 of the molar value. Calls of active or inactive are those of the source. The calls are words filed in the database; no cut-off is given here.

The test system of series [1] is CCRF-CEM. The series can be described thus: Induction of apoptosis in human CCRF-CEM cells assessed as downregulation of Bcl2 expression at 5 times IC50 measured after 24 hrs by western blot analysis. It is filed as functional, cell-based. The gist of the method: (§1)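 Protein (15 µg/lane) was resolved by 10% SDS-PAGE and transferred to nitrocellulose. Blocked in 5% milk/TBST, then probed overnight at 4 °C with primary antibodies (1:1000) and HRP secondaries. Detected by ECL, with β-actin as loading control.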

Series [2] is described as follows: Stability in human plasma assessed as parent compound remaining at 2 uM incubated for 120 mins by RF-MS analysis. The series is classed as ADME, cell-free. Conditions: read-out: Stability.
For series [3], the system named is CCRF-CEM. The series can be described thus: Induction of apoptosis in human CCRF-CEM cells assessed as dead cells at IC50 measured after 24 hrs by Annexin V-FITC/PI staining based flow cytometry analysis (Rvb= 0.3%). The series is classed as functional. The gist of the method:
(§2)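 They were washed in ice-cold PBS and incubated with Annexin V-FITC plus PI for 20 min at room temperature in the dark. Cells were then pelleted and resuspended in binding buffer (10 mmol/L HEPES/NaOH pH 7.4, 140 mmol/L NaCl, 2.5 mmol/L CaCl2). Read on a FACSAria II, ≥10,000 cells per sample.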

Series [4] concerns CCRF-CEM. The series can be described thus: Induction of apoptosis in human CCRF-CEM cells assessed as dead cells at 5 times IC50 measured after 24 hrs by Annexin V-FITC/PI staining based flow cytometry analysis (Rvb= 0.3%). The series is classed as functional. An outline of the steps: as §2
In series [5] the test system is CCRF-CEM. Description: Induction of apoptosis in human CCRF-CEM cells assessed as live cells at 5 times IC50 measured after 24 hrs by Annexin V-FITC/PI staining based flow cytometry analysis (Rvb= 96.7%). It is filed as functional.
The test system of series [6] is CCRF-CEM. The series can be described thus: Inhibition of RNA synthesis in human CCRF-CEM cells at 5 times IC50 by […] incorporation assay (Rvb= 36.54%). The series is classed as functional. Set-up: scale not given: the % may be the effect or the level left.
In series [7] the test system is CCRF-CEM. Description: Induction of apoptosis in human CCRF-CEM cells assessed as upregulation of BAX expression at 5 times IC50 measured after 24 hrs by western blot analysis relative to control. The series is classed as functional. An outline of the steps: as §1
Series [8] has as its system CCRF-CEM. The series can be described thus: Cytotoxicity against human CCRF-CEM cells assessed as reduction in cell viability measured after 72 hrs by MTS assay. The series is classed as functional, cell-based.
Series [9] concerns A549. Description: Cytotoxicity against human A549 cells assessed as reduction in cell viability measured after 72 hrs by MTS assay. It is filed as functional, cell-based. Conditions: A549, 72 h.
The subject of series [10] is CCRF-CEM. The series can be described thus: Cell cycle arrest in human CCRF-CEM cells assessed as accumulation of cells at sub G1 phase at IC50 measured after 24 hrs by propidium iodide staining based flow cytometry analysis (Rvb= 2.77%). It is filed as functional.
Series [11] concerns CCRF-CEM. The series can be described thus: Induction of apoptosis in human CCRF-CEM cells assessed as live cells at IC50 measured after 24 hrs by Annexin V-FITC/PI staining based flow cytometry analysis (Rvb= 96.7%). The series is classed as functional.
Series [12] in a line: Apparent permeability of the compound in human Caco2 cells assessed as recovery rate at pH 7.4 at 10 micromol/L measured after 1 hr by RF-MS analysis. To be noted: Caco-2, pH 7.4, dose 10 µmol/L, read-out: Activity. The series is classed as ADME, cell-based.
In series [13] the test system is CCRF-CEM. Description: Cell cycle arrest in human CCRF-CEM cells assessed as accumulation of cells at G2/M phase at 5 times IC50 measured after 24 hrs by propidium iodide staining based flow cytometry analysis (Rvb= 21.62%). It is filed as functional.
Series [14] in a line: Stability in human plasma assessed as parent compound remaining at 2 uM incubated for 30 mins by RF-MS analysis. It is filed as ADME, cell-free. Conditions: read-out: Stability.
Series [15] concerns U2OS. The series can be described thus: Cytotoxicity against human U2OS cells assessed as reduction in cell viability measured after 72 hrs by MTS assay. It is filed as functional, cell-based.
Series [16] concerns CCRF-CEM. The series can be described thus: Cell cycle arrest in human CCRF-CEM cells assessed as accumulation of cells at G0/G1 phase at IC50 measured after 24 hrs by propidium iodide staining based flow cytometry analysis (Rvb= 40.20%). The series is classed as functional.
For series [17], the system named is CCRF-CEM. The series can be described thus: Cell cycle arrest in human CCRF-CEM cells assessed as accumulation of cells at G0/G1 phase at 5 times IC50 measured after 24 hrs by propidium iodide staining based flow cytometry analysis (Rvb= 40.20%). It is filed as functional.
The subject of series [18] is CCRF-CEM. Description: Induction of cell cycle arrest in human CCRF-CEM cells assessed as downregulation of cyclin D1 protein expression at 5 times IC50 measured after 24 hrs by western blot analysis. It is filed as functional, cell-based. The gist of the method:
as §1

In series [19] the test system is MRC5. Description: Cytotoxicity against human MRC5 cells assessed as reduction in cell viability measured after 72 hrs by MTS assay. It is filed as cell-based. Conditions: MRC5, 72 h.
The nature of series [20]: Efflux ratio of apparent permeability across basolateral to apical side to apparent permeability across apical to basolateral side in dog MDCK-MDR1 cells at pH 7.4 at 10 micromol/L measured after 1 hr by RF-MS analysis. It is filed as ADME, cell-based, Canis lupus familiaris. To be noted: MDCK-MDR1, pH 7.4, dose 10 µmol/L. The gist of the method:
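Efflux ratio is Papp(B→A)/Papp(A→B) from bidirectional transport across Caco-2 (2 h) or MDCK-MDR1 (1 h) monolayers. Compound was dosed in HBSS pH 7.4 and quantified by RapidFire MS/MS. Run in duplicates. ER > 2 was taken as a potential P-gp substrate.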

Series [21] deals with CCRF-CEM. The series can be described thus: Inhibition of RNA synthesis in human CCRF-CEM cells at IC50 by […] incorporation assay (Rvb= 36.54%). The series is classed as functional. More on the design: scale not given: the % may be the effect or the level left.
Series [22] in a line: Microsomal stability in human liver microsomes assessed as parent compound remaining at 2 uM in the presence of NADPH measured after 15 mins by RF-MS analysis. Conditions: read-out: Stability. It is filed as ADME, Microsome. An outline of the steps:
(§3)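 Human liver microsomes incubated with compound in the presence of NADPH cofactor to assess phase I oxidation. Intrinsic clearance was derived from the decline of the parent compound.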

A short description of series [23]: Microsomal stability in human liver microsomes assessed as parent compound remaining at 2 uM in the presence of NADPH measured after 60 mins by RF-MS analysis. To be noted: read-out: Stability. The series is classed as ADME, Microsome. An outline of the steps:
as §3

For the molecule `C=C(/C=C/c1ccc([N+](=O)[O-])cc1)[C@@H]1CC[C@]2(C(=O)O)CC[C@]3(C)[C@H](CC[C@@H]4[C@@]5(C)CC[C@H](O)C(C)(C)[C@@H]5CC[C@]43C)[C@@H]12`, the outcome in [1] and in [18] was Active. In series [2], the remaining at 2 h, 2 µM stood at 71.5%. The Activity in [3] is on record as 1.8%; in [4], 1.9%; in [5], 70.9%; in series [6], 4.07%; in series [7], 20%; in series [10], 6.54%. Also, the Activity in [11] is reported as 90.9%; in series [13] it was 12.81%; in [16] it was 48.4%; in series [17], 29.57%; in series [21] it was 34.98%. For the same molecule, the negative logarithm of the IC50 (pIC50) in series [8] is 5.44; in series [9], 4.84; in series [15], 4.71; in series [19], 4.72. The recovery at 1 h, 10 µM in series [12] turned out to be 58.5%. In addition, the remaining at 0.5 h, 2 µM in series [14] was determined as 79.1%. Moreover, the efflux ratio at 1 h, 10 µM in series [20] was 3.06. Also, in series [22], the remaining at 0.25 h, 2 µM came out at 93.2%. Besides, the remaining at 1 h, 2 µM in series [23] was 53.5%.
Regarding `C=C(/C=C/c1cccc(Cl)c1)[C@@H]1CC[C@]2(C(=O)O)CC[C@]3(C)[C@H](CC[C@@H]4[C@@]5(C)CC[C@H](O)C(C)(C)[C@@H]5CC[C@]43C)[C@@H]12`, the remaining at 2 h, 2 µM in [2] was found to be 77.7%. The Activity in series [3] was determined as 1.4%; in [5], 88.5%; in [6] it was 11.37%; in series [10], 5.66%; in series [11], 91.9%; in [13], 12.28%. The results for the Activity in [16], in series [17] and in [21] were 42.87%, 49.79% and 18.97%, respectively. Moreover, the pIC50 in series [8] was 5.49; in series [9] it was 4.53; in series [15], 4.76; in series [19], 4.49. For the same molecule, in series [12], the recovery at 1 h, 10 µM came to 42.1%. The remaining at 0.5 h, 2 µM in series [14] stood at 87.9%. In addition, in [18], the result was Active. Besides, in series [20], the efflux ratio at 1 h, 10 µM is 2.9. Further, in series [22], the remaining at 0.25 h, 2 µM turned out to be 90.1%. Further, the remaining at 1 h, 2 µM in series [23] came out at 81.5%.
